Active and inactive are the calls of the source. No cut-off for these calls is given here.

The first test concerns the target T1, Vitamin D3 receptor (Homo sapiens, UniProt P11473).
T1 sequence (P11473 whole entry): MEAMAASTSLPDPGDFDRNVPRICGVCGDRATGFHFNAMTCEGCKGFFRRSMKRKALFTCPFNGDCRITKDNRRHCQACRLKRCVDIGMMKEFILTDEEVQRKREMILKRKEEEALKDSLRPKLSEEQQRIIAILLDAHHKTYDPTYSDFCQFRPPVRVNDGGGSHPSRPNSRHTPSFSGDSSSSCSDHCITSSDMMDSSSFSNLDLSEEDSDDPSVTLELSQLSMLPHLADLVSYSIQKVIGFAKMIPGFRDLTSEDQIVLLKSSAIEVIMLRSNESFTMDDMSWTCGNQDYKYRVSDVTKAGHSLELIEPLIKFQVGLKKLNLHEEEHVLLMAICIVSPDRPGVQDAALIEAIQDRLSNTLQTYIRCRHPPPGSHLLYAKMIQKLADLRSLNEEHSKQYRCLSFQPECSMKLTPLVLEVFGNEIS
The test is described as follows: Activation of human VDR expressed in HEK293 cells cotransfected CMX-GAL4-RXRalpha and 4-tk-LUC assessed as heterodimerization with RXRalpha by mammalian two-hybrid assay. Type of test: cell-based.
Conditions: not given
An outline of the steps:
(§1)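 HEK293 cells in DMEM with 5% FBS, per well: 50 ng TK-MH100(UAS)×4-LUC reporter, 10 ng pCMX-β-galactosidase, 15 ng pCMX-VP16-VDR, and 15 ng of a GAL4 fusion. The fusion was RXRα for heterodimerisation, SRC-1 for coactivator binding, N-CoR, or SMRT (NCoR2). Cells were treated across a concentration range. Luciferase was normalised to β-galactosidase.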
What is called EC50 is the concentration giving half of the maximal effect. Regarding `C=C1[C@H](O)CC(=C/C=C2\CCC[C@]3(C)[C@@H]([C@H](C)CC#C[C@H](O)CC45CC6CC(CC(C6)C4)C5)CC[C@@H]23)C[C@H]1O`, the concentration giving a half-maximal response (EC50) came out at 2.3 nM.

A further test has as its target T1, Vitamin D3 receptor. Description: Displacement of [3H]-1,25(OH)2D3 from GST-fused human VDR-LBD expressed in Escherichia coli BL21.
Conditions: not given
An outline of the steps: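 hVDR-LBD (aa 140–427) as a GST fusion from E. coli BL21 sonicated lysate, 1 μg in pH 7.5 Tris/KCl/DTT/CHAPS buffer with BSA. Ligand in EtOH was preincubated 30 min at RT. [26,27-methyl-³H]-1,25(OH)₂D₃ was then added for 20 h at 4 °C. Free ligand was removed with dextran-coated charcoal and centrifugation, and bound radioactivity counted. IC50 from at least two triplicate runs.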
For orientation: Loss of bound radioactivity is the signal in a displacement assay; it reports binding, not function.
In general, IC50 refers to the concentration that gives 50% inhibition. A high value points to weaker potency. With `C=C1[C@H](O)CC(=C/C=C2\CCC[C@]3(C)[C@@H]([C@H](C)CC#C[C@H](O)CC45CC6CC(CC(C6)C4)C5)CC[C@@H]23)C[C@H]1O`, the IC50 worked out at 13 nM.

The next test concerns HaCaT. The test is described as follows: Induction of cathelicidine antimicrobial peptide mRNA expression in human HaCaT cells at 100 nM after 24 hrs by real-time PCR relative to 1-alpha,25-dihydroxyvitamin D3. Type of test: functional.
Conditions: not given
The method, boiled down:
(§2)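 Cells seeded at 1 × 10⁴ per well and treated 24 h later with ethanol vehicle or 100 nM ligand for 24 h. Total RNA taken by a chloroform method, reverse-transcribed, and target mRNA quantified by SYBR Green real-time PCR, normalized to ACTIN mRNA. Culture media: HEK293 in DMEM 5% FBS; SW480 and HaCaT in DMEM 10% FBS; MG63 in MEM 10% FBS; THP-1 and U937 in RPMI1640 10% FBS; all at 37 °C, 5% CO₂.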
In general terms: In qPCR the cycle at which signal appears reflects the starting amount.
Compound `C=C1[C@H](O)CC(=C/C=C2\CCC[C@]3(C)[C@@H]([C@H](C)CC#C[C@H](O)CC45CC6CC(CC(C6)C4)C5)CC[C@@H]23)C[C@H]1O` showed an Activity of 20%.

For a further test, the target named is T1, Vitamin D3 receptor. The test is described as follows: Activation of human VDR expressed in HEK293 cells cotransfected CMX-GAL4-NCoR2 and 4-tk-LUC assessed as inhibition of NCoR2 binding to VDR by mammalian two-hybrid assay.
Conditions: not given
Type of test: cell-based. An outline of the steps: as §1
As to `C=C1[C@H](O)CC(=C/C=C2\CCC[C@]3(C)[C@@H]([C@H](C)CC#C[C@H](O)CC45CC6CC(CC(C6)C4)C5)CC[C@@H]23)C[C@H]1O`, the EC50 is 2.4 nM.

For another test, the system named is THP-1. The test is described as follows: Induction of cathelicidine antimicrobial peptide mRNA expression in human THP1 cells at 100 nM after 24 hrs by real-time PCR relative to 1-alpha,25-dihydroxyvitamin D3. Type of test: functional.
Conditions: not given
The method, boiled down:
as §2
For the compound `C=C1[C@H](O)CC(=C/C=C2\CCC[C@]3(C)[C@@H]([C@H](C)CC#C[C@H](O)CC45CC6CC(CC(C6)C4)C5)CC[C@@H]23)C[C@H]1O`, the Activity turned out to be 74%.

A further test has as its system U-937. Description: Induction of cathelicidine antimicrobial peptide mRNA expression in human U937 cells at 100 nM after 24 hrs by real-time PCR relative to 1-alpha,25-dihydroxyvitamin D3. Type of test: functional.
Conditions: not given
An outline of the steps: as §2
In turn, `C=C1[C@H](O)CC(=C/C=C2\CCC[C@]3(C)[C@@H]([C@H](C)CC#C[C@H](O)CC45CC6CC(CC(C6)C4)C5)CC[C@@H]23)C[C@H]1O` displayed an Activity of 75%.

A further test addresses T1, Vitamin D3 receptor. Description: Activation of human VDR expressed in HEK293 cells cotransfected CMX-GAL4-SRC1 and 4-tk-LUC assessed as SRC1 interaction with AF2 surface of VDR by mammalian two-hybrid assay. Type of test: cell-based.
Conditions: not given
An outline of the steps: as §1
Turning to `C=C1[C@H](O)CC(=C/C=C2\CCC[C@]3(C)[C@@H]([C@H](C)CC#C[C@H](O)CC45CC6CC(CC(C6)C4)C5)CC[C@@H]23)C[C@H]1O`, the EC50 was determined as 6.5 nM.

Another test deals with SW480. The test is described as follows: Induction of TRPV6 mRNA expression in human SW480 cells at 100 nM after 24 hrs by real-time PCR relative to 1-alpha,25-dihydroxyvitamin D3. Type of test: functional.
Conditions: not given
An outline of the steps:
as §2
`C=C1[C@H](O)CC(=C/C=C2\CCC[C@]3(C)[C@@H]([C@H](C)CC#C[C@H](O)CC45CC6CC(CC(C6)C4)C5)CC[C@@H]23)C[C@H]1O` yielded an Activity of 40%.

In another test the target is T2, Vitamin D3 receptor (Homo sapiens) (UniProt P11473).
T2 sequence (whole entry): T1 sequence (P11473 whole entry)
As to conditions: HEK293, 10 to 1000 nM.
Turning to `C=C1[C@H](O)CC(=C/C=C2\CCC[C@]3(C)[C@@H]([C@H](C)CC#C[C@H](O)CC45CC6CC(CC(C6)C4)C5)CC[C@@H]23)C[C@H]1O`, the inhibition result was “Active”.

The target in another test is T1, Vitamin D3 receptor. Description: Activation of human VDR expressed in HEK293 cells cotransfected CMX-GAL4-N-CoR and 4-tk-LUC assessed as inhibition of N-CoR binding to VDR by mammalian two-hybrid assay. Type of test: cell-based.
Conditions: not given
An outline of the steps:
as §1
`C=C1[C@H](O)CC(=C/C=C2\CCC[C@]3(C)[C@@H]([C@H](C)CC#C[C@H](O)CC45CC6CC(CC(C6)C4)C5)CC[C@@H]23)C[C@H]1O`: the EC50 amounted to 3.7 nM.

For the next test, the system named is U-937. The test is described as follows: Induction of cyp24A1 mRNA expression in human U937 cells at 100 nM after 24 hrs by real-time PCR relative to 1-alpha,25-dihydroxyvitamin D3. Type of test: functional.
Conditions: not given
The method, boiled down: as §2
The compound `C=C1[C@H](O)CC(=C/C=C2\CCC[C@]3(C)[C@@H]([C@H](C)CC#C[C@H](O)CC45CC6CC(CC(C6)C4)C5)CC[C@@H]23)C[C@H]1O` showed an Activity of 50%.

Another test has as its system HEK293. The test is described as follows: Induction of cyp24A1 mRNA expression in HEK293 cells at 100 nM after 24 hrs by real-time PCR relative to 1-alpha,25-dihydroxyvitamin D3. Type of test: functional, Homo sapiens.
Conditions: not given
The method, boiled down: as §2
`C=C1[C@H](O)CC(=C/C=C2\CCC[C@]3(C)[C@@H]([C@H](C)CC#C[C@H](O)CC45CC6CC(CC(C6)C4)C5)CC[C@@H]23)C[C@H]1O` displayed an Activity of 45%.

The next test deals with U-937. Description: Induction of cathelicidine antimicrobial peptide mRNA in human U937 cells at 100 nM after 24 hrs by real-time PCR relative to skin cells. Type of test: functional.
Conditions: not given
An outline of the steps: (§3)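 THP-1 and U937 cells were grown in RPMI1640 with 10% FBS and penicillin/streptomycin at 37 °C under 5% CO₂, and plated at 1 × 10⁴ cells/well. After 24 h, cells got an ethanol control, 100 nM 1,25(OH)₂D₃ or 100 nM analogue for 24 h. RNA was extracted by a chloroform method and reverse-transcribed. CAMP was measured by SYBR Green real-time PCR, normalized to ACTIN mRNA and compared with 1,25(OH)₂D₃.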
With `C=C1[C@H](O)CC(=C/C=C2\CCC[C@]3(C)[C@@H]([C@H](C)CC#C[C@H](O)CC45CC6CC(CC(C6)C4)C5)CC[C@@H]23)C[C@H]1O`, the “fold change (FC)” value was determined as 3.5.

For a further test, the system named is THP-1. Description: Induction of cathelicidine antimicrobial peptide mRNA expression in human THP1 cells at 100 nM after 24 hrs by real-time PCR relative to skin cells. Type of test: functional.
Conditions: not given
An outline of the steps: as §3
With `C=C1[C@H](O)CC(=C/C=C2\CCC[C@]3(C)[C@@H]([C@H](C)CC#C[C@H](O)CC45CC6CC(CC(C6)C4)C5)CC[C@@H]23)C[C@H]1O`, the “fold change (FC)” value amounted to 3.5.

The next test has as its system THP-1. Description: Induction of cyp24A1 mRNA expression in human THP1 cells at 100 nM after 24 hrs by real-time PCR relative to 1-alpha,25-dihydroxyvitamin D3. Type of test: functional.
Conditions: not given
An outline of the steps: as §2
Take `C=C1[C@H](O)CC(=C/C=C2\CCC[C@]3(C)[C@@H]([C@H](C)CC#C[C@H](O)CC45CC6CC(CC(C6)C4)C5)CC[C@@H]23)C[C@H]1O`: the Activity came to 10%.

In another test the test system is SW480. The test is described as follows: Induction of cyp24A1 mRNA expression in human SW480 cells at 100 nM after 24 hrs by real-time PCR relative to 1-alpha,25-dihydroxyvitamin D3. Type of test: functional.
Conditions: not given
An outline of the steps:
as §2
`C=C1[C@H](O)CC(=C/C=C2\CCC[C@]3(C)[C@@H]([C@H](C)CC#C[C@H](O)CC45CC6CC(CC(C6)C4)C5)CC[C@@H]23)C[C@H]1O` returned an Activity of 10%.

Another test deals with T1, Vitamin D3 receptor. Description: Transactivation of human VDR expressed in HEK293 cells cotransfected with mouse VDRE, Tk-Sppx3-LUC reporter plasmid measured after 24 hrs by luciferase reporter assay. Type of test: cell-based.
Conditions: not given
An outline of the steps: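 HEK293 cells in DMEM with 5% FBS, calcium phosphate-transfected per well with 50 ng TK-Spp×3-LUC (mouse osteopontin VDRE), 10 ng pCMX-β-galactosidase, 15 ng pCMX-VDR and 15 ng pCMX-RXRα. Compounds were tested across a concentration range and cells harvested after 16–24 h. Luciferase was normalised to β-galactosidase. EC50 and efficacy relative to 1,25(OH)₂D₃.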
As to `C=C1[C@H](O)CC(=C/C=C2\CCC[C@]3(C)[C@@H]([C@H](C)CC#C[C@H](O)CC45CC6CC(CC(C6)C4)C5)CC[C@@H]23)C[C@H]1O`, the EC50 was 1.5 nM.

The next test has as its system HaCaT. The test is described as follows: Induction of cyp24A1 mRNA expression in human HaCaT cells at 100 nM after 24 hrs by real-time PCR relative to 1-alpha,25-dihydroxyvitamin D3.
Conditions: not given
Type of test: functional. The method, boiled down: as §2
Turning to `C=C1[C@H](O)CC(=C/C=C2\CCC[C@]3(C)[C@@H]([C@H](C)CC#C[C@H](O)CC45CC6CC(CC(C6)C4)C5)CC[C@@H]23)C[C@H]1O`, the Activity turned out to be 10%.

The subject of a further test is MG-63. Description: Induction of cyp24A1 mRNA expression in human MG63 cells at 100 nM after 24 hrs by real-time PCR relative to 1-alpha,25-dihydroxyvitamin D3. Type of test: functional.
Conditions: not given
An outline of the steps:
as §2
`C=C1[C@H](O)CC(=C/C=C2\CCC[C@]3(C)[C@@H]([C@H](C)CC#C[C@H](O)CC45CC6CC(CC(C6)C4)C5)CC[C@@H]23)C[C@H]1O`: the Activity worked out at 50%.

(Values after ChEMBL document CHEMBL3259615, “Combination of triple bond and adamantane ring on the vitamin D side chain produced partial agonists for vitamin D receptor” (J Med Chem, 2014).)
